{"source": "ChEMBL document CHEMBL5715950", "about": "“Characterization of molecular and cellular functions of the cyclin-dependent kinase CDK9 using a novel specific inhibitor” (Br J Pharmacol, 2014)", "key": {"[1]": {"biological_target": "Cyclin-dependent kinase 1/cyclin B1 (Homo sapiens, UniProt P06493)", "sequence (P06493 whole entry)": "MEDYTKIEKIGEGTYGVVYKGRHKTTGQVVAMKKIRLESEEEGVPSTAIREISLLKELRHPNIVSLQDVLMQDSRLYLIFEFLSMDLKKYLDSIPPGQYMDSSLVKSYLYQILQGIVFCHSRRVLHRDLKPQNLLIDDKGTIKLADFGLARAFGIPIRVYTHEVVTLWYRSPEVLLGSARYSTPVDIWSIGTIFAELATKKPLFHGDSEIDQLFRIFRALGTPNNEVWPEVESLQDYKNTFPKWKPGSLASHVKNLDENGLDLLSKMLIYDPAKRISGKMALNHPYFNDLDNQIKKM", "sequence (P14635 whole entry, further chain)": "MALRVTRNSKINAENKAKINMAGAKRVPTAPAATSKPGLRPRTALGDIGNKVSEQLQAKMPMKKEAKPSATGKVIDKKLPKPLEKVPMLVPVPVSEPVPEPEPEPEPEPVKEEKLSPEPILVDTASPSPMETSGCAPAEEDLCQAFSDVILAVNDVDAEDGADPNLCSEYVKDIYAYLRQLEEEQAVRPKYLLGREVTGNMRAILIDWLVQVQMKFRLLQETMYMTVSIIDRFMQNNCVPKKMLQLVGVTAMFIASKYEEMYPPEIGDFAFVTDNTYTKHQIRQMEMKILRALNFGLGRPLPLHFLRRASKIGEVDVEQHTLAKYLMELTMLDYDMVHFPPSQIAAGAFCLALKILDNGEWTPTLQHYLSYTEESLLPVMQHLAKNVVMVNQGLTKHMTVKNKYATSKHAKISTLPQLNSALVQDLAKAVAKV", "assay": "Inhibition of CDK1/Cyclin B1 (unknown origin) using ULight MBP peptide as substrate in presence of ATP incubated for 1 hr by FRET based LANCE Ultra KinaSelect screen assay", "type": "protein-complex assay", "method_in_brief": "(§1)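 Time-resolved FRET kinase assay with purified CDK-cyclin pairs. ULight MBP peptide substrate was 50 nM final. Buffer was 50 mM HEPES-KOH pH 7.5, 10 mM MgCl2, 1 mM EGTA and 2 mM DTT, with ATP at each kinase's KM (CDK2-cyclin A 3 μM). Reactions ran 1 h at room temperature, then 2 nM Eu-labelled anti-phospho antibody was added for detection. IC50 given as mean ± SD.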"}, "[2]": {"biological_target": "Cyclin-dependent kinase 4/cyclin D1 (Homo sapiens, UniProt P11802)", "sequence (P11802 whole entry)": "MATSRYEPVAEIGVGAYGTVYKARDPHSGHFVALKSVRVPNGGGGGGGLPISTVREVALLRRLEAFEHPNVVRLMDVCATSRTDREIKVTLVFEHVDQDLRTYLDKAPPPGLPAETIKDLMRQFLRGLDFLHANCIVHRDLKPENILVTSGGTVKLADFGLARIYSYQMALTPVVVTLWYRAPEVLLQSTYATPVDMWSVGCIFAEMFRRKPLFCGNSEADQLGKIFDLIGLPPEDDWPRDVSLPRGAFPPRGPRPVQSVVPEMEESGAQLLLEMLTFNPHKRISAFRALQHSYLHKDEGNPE", "sequence (P24385 whole entry, further chain)": "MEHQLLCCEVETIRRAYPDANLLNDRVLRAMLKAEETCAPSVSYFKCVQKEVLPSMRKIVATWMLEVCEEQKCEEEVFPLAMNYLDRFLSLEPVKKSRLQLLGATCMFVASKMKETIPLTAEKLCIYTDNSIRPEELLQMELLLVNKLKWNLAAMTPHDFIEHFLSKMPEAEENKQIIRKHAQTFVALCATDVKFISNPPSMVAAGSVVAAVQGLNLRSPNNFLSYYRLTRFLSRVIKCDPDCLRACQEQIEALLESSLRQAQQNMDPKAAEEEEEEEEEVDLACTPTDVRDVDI", "assay": "Inhibition of CDK4/Cyclin D1 (unknown origin) using ULight MBP peptide as substrate in presence of ATP incubated for 1 hr by FRET based LANCE Ultra KinaSelect screen assay", "type": "protein-complex assay"}, "CDK6/cyclin D3": {"biological_target": "CDK6/cyclin D3 (Homo sapiens, UniProt Q00534)", "sequence (P30281 whole entry)": "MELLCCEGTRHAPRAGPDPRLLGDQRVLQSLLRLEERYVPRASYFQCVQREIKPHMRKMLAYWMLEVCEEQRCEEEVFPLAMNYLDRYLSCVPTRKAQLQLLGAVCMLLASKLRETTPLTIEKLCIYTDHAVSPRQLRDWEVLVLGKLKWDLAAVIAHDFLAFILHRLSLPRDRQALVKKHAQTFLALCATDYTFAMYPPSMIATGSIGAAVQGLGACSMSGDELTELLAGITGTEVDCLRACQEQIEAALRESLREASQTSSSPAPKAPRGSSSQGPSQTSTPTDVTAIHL", "sequence (Q00534 whole entry)": "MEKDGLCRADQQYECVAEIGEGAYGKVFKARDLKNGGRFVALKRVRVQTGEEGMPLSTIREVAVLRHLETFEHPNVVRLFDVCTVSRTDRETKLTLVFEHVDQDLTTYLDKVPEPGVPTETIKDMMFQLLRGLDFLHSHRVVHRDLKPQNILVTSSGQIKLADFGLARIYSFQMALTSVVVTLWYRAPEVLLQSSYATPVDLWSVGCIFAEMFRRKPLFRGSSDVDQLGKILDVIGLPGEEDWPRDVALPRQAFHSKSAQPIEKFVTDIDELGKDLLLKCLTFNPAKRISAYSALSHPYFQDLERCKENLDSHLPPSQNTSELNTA", "assay": "Inhibition of CDK6/Cyclin D3 (unknown origin) using ULight MBP peptide as substrate in presence of ATP incubated for 1 hr by FRET based LANCE Ultra KinaSelect screen assay", "type": "protein-complex assay", "method_in_brief": "as §1"}, "[3]": {"assay": "Selectivity ratio of IC50 for inhibition of CDK9/Cyclin T1 (unknown origin) to IC50 for inhibition of CDK6/Cyclin D3 (unknown origin)"}, "[4]": {"biological_target": "CDK9/cyclin T1 (Homo sapiens) (UniProt O60563+P50750)", "assay": "Inhibition of CDK9/Cyclin T1 (unknown origin) assessed as residual activity at 10 uM incubated for 120 mins in presence of 33P-ATP by radiometric kinase assay relative to control", "type": "protein-complex assay"}, "[5]": {"biological_target": "Tyrosine-protein kinase ABL2 (Homo sapiens, UniProt P42684)", "sequence (P42684 whole entry)": "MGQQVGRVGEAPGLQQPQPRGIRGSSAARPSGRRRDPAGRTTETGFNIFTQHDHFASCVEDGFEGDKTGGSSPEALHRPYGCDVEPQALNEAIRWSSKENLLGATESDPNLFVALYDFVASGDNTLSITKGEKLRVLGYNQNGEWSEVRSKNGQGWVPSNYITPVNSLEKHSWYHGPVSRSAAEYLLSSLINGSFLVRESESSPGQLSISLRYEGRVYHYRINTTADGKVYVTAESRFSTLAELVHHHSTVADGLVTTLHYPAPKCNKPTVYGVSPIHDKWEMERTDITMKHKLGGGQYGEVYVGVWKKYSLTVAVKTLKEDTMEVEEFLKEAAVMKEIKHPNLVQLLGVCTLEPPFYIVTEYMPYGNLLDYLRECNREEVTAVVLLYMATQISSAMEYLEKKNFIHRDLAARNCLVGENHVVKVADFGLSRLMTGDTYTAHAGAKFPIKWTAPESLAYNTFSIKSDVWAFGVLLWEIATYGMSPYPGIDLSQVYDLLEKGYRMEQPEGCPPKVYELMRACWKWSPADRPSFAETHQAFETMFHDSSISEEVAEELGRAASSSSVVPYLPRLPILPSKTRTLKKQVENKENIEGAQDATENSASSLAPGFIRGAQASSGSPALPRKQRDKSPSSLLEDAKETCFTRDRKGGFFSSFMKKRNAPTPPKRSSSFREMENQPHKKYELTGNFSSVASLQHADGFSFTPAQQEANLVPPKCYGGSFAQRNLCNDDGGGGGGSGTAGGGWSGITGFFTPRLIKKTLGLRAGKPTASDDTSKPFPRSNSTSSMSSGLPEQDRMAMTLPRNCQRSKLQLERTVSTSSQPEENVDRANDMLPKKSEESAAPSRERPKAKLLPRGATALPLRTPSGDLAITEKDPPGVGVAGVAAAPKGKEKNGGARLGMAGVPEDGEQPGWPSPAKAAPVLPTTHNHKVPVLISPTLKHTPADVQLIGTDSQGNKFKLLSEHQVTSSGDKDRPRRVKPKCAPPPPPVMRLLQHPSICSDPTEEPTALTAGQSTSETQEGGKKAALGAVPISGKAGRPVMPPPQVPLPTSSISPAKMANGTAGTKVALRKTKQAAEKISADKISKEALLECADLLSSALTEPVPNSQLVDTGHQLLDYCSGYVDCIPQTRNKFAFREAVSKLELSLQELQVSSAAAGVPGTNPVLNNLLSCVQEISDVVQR", "assay": "Inhibition of ABL2 (unknown origin) assessed as residual activity at 10 uM incubated for 120 mins in presence of 33P-ATP by radiometric kinase assay relative to control"}, "[6]": {"biological_target": "Glycogen synthase kinase-3 alpha (Homo sapiens, UniProt P49840)", "sequence (P49840 whole entry)": "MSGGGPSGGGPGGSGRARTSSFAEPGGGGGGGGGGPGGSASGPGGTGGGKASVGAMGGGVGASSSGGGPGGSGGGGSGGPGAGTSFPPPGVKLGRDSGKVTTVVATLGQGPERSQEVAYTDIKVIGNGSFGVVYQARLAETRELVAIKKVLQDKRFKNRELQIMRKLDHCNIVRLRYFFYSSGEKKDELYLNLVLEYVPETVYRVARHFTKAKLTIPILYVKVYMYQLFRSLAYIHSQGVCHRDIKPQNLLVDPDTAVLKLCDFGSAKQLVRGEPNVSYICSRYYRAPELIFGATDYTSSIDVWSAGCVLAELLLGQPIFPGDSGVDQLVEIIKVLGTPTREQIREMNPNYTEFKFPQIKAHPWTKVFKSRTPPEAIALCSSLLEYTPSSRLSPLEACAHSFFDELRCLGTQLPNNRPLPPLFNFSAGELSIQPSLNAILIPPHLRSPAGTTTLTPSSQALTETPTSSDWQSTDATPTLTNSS", "assay": "Inhibition of GSK3A (unknown origin) incubated for 120 mins in presence of 33P-ATP by radiometric kinase assay"}, "[7]": {"biological_target": "Calcium/calmodulin-dependent protein kinase type IV (Homo sapiens, UniProt Q16566)", "sequence (Q16566 whole entry)": "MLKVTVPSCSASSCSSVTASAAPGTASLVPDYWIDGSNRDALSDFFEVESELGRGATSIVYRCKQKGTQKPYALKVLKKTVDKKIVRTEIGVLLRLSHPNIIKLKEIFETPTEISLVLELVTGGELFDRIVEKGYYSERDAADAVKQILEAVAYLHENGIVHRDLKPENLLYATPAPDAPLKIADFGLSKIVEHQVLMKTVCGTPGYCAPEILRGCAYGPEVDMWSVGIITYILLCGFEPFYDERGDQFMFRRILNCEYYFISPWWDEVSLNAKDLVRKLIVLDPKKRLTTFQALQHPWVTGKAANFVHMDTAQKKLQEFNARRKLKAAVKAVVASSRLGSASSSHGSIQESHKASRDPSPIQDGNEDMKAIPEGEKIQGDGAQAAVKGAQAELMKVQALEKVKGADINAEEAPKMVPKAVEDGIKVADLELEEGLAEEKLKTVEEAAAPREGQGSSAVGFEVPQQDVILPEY", "assay": "Inhibition of CAMK4 (unknown origin) incubated for 120 mins in presence of 33P-ATP by radiometric kinase assay"}, "[8]": {"biological_target": "Cyclin-dependent kinase 9 (Homo sapiens) (UniProt P50750)", "sequence (P50750 whole entry)": "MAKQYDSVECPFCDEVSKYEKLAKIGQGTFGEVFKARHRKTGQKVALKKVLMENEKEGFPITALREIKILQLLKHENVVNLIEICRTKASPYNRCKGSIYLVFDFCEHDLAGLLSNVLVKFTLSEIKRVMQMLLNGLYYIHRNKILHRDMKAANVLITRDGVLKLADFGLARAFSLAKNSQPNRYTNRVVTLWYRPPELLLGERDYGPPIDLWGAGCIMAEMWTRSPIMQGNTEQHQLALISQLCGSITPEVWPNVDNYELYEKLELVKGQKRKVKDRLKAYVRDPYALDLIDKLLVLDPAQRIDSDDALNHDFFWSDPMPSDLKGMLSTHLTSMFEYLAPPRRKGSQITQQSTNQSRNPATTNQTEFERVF", "assay": "Inhibition of CDK9 in human HeLa cells assessed as downregulation of Serine 5 phosphorylation at 10 uM incubated for 60 mins by Western blotting analysis", "type": "cell-based"}, "[9]": {"biological_target": "Cyclin-dependent kinase 9 (Homo sapiens) (UniProt P50750)", "assay": "Inhibition of CDK9 in human HeLa cells assessed as downregulation of Serine 7 phosphorylation at 10 uM incubated for 60 mins by Western blotting analysis", "type": "cell-based"}, "[10]": {"biological_target": "Cyclin-dependent kinase 9 (Homo sapiens) (UniProt P50750)", "assay": "Inhibition of CDK9 in human MCF7 cells assessed as upregulation of p53 phosphorylation at Ser392 at 10 uM incubated for 4 hrs by Western blotting analysis", "type": "cell-based"}, "[11]": {"biological_target": "Cyclin-dependent kinase 9 (Homo sapiens) (UniProt P50750)", "assay": "Inhibition of CDK9 in human MCF7 cells assessed as upregulation of p53 protein at 10 uM incubated for 4 hrs by Western blotting analysis", "type": "cell-based"}, "HeLa [12]": {"test_system": "HeLa", "assay": "Induction of apoptosis in human HeLa cells at > 2 uM incubated for 24 hrs by Annexin V-FITC/PI staining based flow cytometric analysis", "type": "functional, cell-based", "method_in_brief": "(§2)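 Cells grown at 37°C, 5% CO2 (A549, HeLa, MCF7 in DMEM high glucose; HCT116 in McCoy's 5A; THP1 and primary AML M4 apheresis blasts in RPMI1640), exposed to inhibitor or DMSO for 24 h. Apoptotic fraction by flow cytometry after annexin V-fluorescein/propidium iodide double staining. Means ± SD of three biological replicates; AML blasts from one patient, three technical replicates. Student's t-test versus DMSO/untreated.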"}, "THP-1": {"test_system": "THP-1", "assay": "Induction of apoptosis in human THP-1 cells at > 2 uM incubated for 24 hrs by Annexin V-FITC/PI staining based flow cytometric analysis", "type": "functional, cell-based", "method_in_brief": "as §2"}, "Leukemia cell": {"test_system": "Leukemia cell", "assay": "Induction of apoptosis in human Acute myeloid leukemic cell at > 2 uM incubated for 24 hrs by Annexin V-FITC/PI staining based flow cytometric analysis", "type": "functional", "method_in_brief": "as §2"}, "HCT 116 TP53(-/-)": {"test_system": "HCT 116 TP53(-/-)", "assay": "Induction of apoptosis in human HCT116-p53-null cells at 10 uM incubated for 24 hrs by Annexin V-FITC/PI staining based flow cytometric analysis", "type": "functional, cell-based", "method_in_brief": "as §2"}, "A549": {"test_system": "A549", "assay": "Induction of apoptosis in human A549 cells at 10 uM incubated for 24 hrs by Annexin V-FITC/PI staining based flow cytometric analysis", "type": "functional, cell-based", "method_in_brief": "as §2"}, "MCF7": {"test_system": "MCF7", "assay": "Induction of apoptosis in human MCF7 cells at 10 uM incubated for 24 hrs by Annexin V-FITC/PI staining based flow cytometric analysis", "type": "functional, cell-based", "method_in_brief": "as §2"}, "[13]": {"biological_target": "Cyclin-dependent kinase 9 (Homo sapiens) (UniProt P50750)", "assay": "Inhibition of CDK9 in human A549 cells assessed as downregulation of PLK2 mRNA expression at 1 to 10 uM incubated for 90 mins by RT-qPCR analysis relative to control", "type": "cell-based", "conditions": "dose 1-10 µM"}, "[14]": {"biological_target": "Cyclin-dependent kinase 9 (Homo sapiens) (UniProt P50750)", "assay": "Inhibition of CDK9 in human A549 cells assessed as downregulation of CCND1 mRNA expression at 1 to 10 uM incubated for 90 mins by RT-qPCR analysis relative to control", "type": "cell-based", "conditions": "dose 1-10 µM"}, "[15]": {"biological_target": "Cyclin-dependent kinase 9 (Homo sapiens) (UniProt P50750)", "assay": "Inhibition of CDK9 in human A549 cells assessed as downregulation of MYC mRNA expression at 1 to 10 uM incubated for 90 mins by RT-qPCR analysis relative to control", "type": "cell-based", "conditions": "dose 1-10 µM"}, "[16]": {"biological_target": "Cyclin-dependent kinase 9 (Homo sapiens) (UniProt P50750)", "assay": "Inhibition of CDK9 in human A549 cells assessed as downregulation of RPL3 mRNA expression at 2 to 6 uM incubated for 90 mins by RT-qPCR analysis relative to control", "type": "cell-based", "conditions": "dose 2-6 µM"}, "[17]": {"biological_target": "Cyclin-dependent kinase 9 (Homo sapiens) (UniProt P50750)", "assay": "Inhibition of CDK9 in human A549 cells assessed as downregulation of MYC mRNA expression at 2 to 6 uM incubated for 90 mins by RT-qPCR analysis relative to control", "type": "cell-based", "conditions": "dose 2-6 µM"}, "[18]": {"biological_target": "Cyclin-dependent kinase 9 (Homo sapiens) (UniProt P50750)", "assay": "Inhibition of CDK9 in human A549 cells assessed as downregulation of GAPDH mRNA expression at 2 to 6 uM incubated for 90 mins by RT-qPCR analysis relative to control", "type": "cell-based", "conditions": "dose 2-6 µM"}, "HeLa [19]": {"test_system": "HeLa", "assay": "Inhibition of RNA synthesis in human HeLa cells stably transfected with luciferase reporter gene incubated for 30 mins followed by doxycycline addition and measured after 60 mins by RT-qPCR analysis", "type": "functional, cell-based", "conditions": "time 90.0 min", "method_in_brief": "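Stably transfected HeLa cells carrying a tetracycline-inducible luciferase reporter: inhibitor or DMSO for 30 min, then 1 μg/mL doxycycline for 60 min. De novo reporter transcripts measured by RT-qPCR.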"}, "[20]": {"biological_target": "Cyclin-dependent kinase 9 (Homo sapiens) (UniProt P50750)", "assay": "Inhibition of CDK9 in human THP-1 cells assessed as downregulation of RPS15 mRNA expression by RT-qPCR analysis", "type": "cell-based"}, "[21]": {"biological_target": "Cyclin-dependent kinase 9 (Homo sapiens) (UniProt P50750)", "assay": "Inhibition of CDK9 in human THP-1 cells assessed as downregulation of RPL31 mRNA expression by RT-qPCR analysis", "type": "cell-based"}, "[22]": {"biological_target": "Cyclin-dependent kinase 9 (Homo sapiens) (UniProt P50750)", "assay": "Inhibition of CDK9 in human THP-1 cells assessed as downregulation of MED1 mRNA expression by RT-qPCR analysis", "type": "cell-based"}}, "note": "Calls of active or inactive are those of the source. No cut-off for these calls is given here.", "data": [{"smiles": "COc1ccccc1-c1cc(Nc2cccc(NS(C)(=O)=O)c2)ncn1", "values": [{"measurement": "IC50", "setting": "[1]", "result": 5.51, "unit": "µM"}, {"measurement": "IC50", "setting": "[2]", "result": 9.24, "unit": "µM"}, {"measurement": "IC50", "setting": "CDK6/cyclin D3", "result": "> 10", "unit": "µM"}, {"measurement": "Ratio IC50", "setting": "[3]", "result": "> 227"}, {"measurement": "Activity", "setting": "[4]", "result": 6, "unit": "%"}, {"measurement": "Activity", "setting": "[5]", "result": 27, "unit": "%"}, {"measurement": "IC50", "setting": "[6]", "result": 1460, "unit": "nM"}, {"measurement": "IC50", "setting": "[7]", "result": "> 20", "unit": "µM"}, {"measurement": "inhibition", "setting": "[8]", "result": "inactive"}, {"measurement": "inhibition", "setting": "[9]", "result": "inactive"}, {"measurement": "inhibition", "setting": "[10]", "result": "Active"}, {"measurement": "inhibition", "setting": "[11]", "result": "Active"}, {"measurement": "Activity", "setting": "HeLa [12]", "result": "Active"}, {"measurement": "Activity", "setting": "THP-1", "result": "Active"}, {"measurement": "Activity", "setting": "Leukemia cell", "result": "Active"}, {"measurement": "Activity", "setting": "HCT 116 TP53(-/-)", "result": "Active"}, {"measurement": "Activity", "setting": "A549", "result": "Active"}, {"measurement": "Activity", "setting": "MCF7", "result": "Active"}, {"measurement": "inhibition", "setting": "[13]", "result": 50, "unit": "%"}, {"measurement": "inhibition", "setting": "[14]", "result": 50, "unit": "%"}, {"measurement": "inhibition", "setting": "[15]", "result": 50, "unit": "%"}, {"measurement": "inhibition", "setting": "[16]", "result": 50, "unit": "%"}, {"measurement": "inhibition", "setting": "[17]", "result": 50, "unit": "%"}, {"measurement": "inhibition", "setting": "[18]", "result": 50, "unit": "%"}, {"measurement": "inhibition", "setting": "HeLa [19]", "result": "Dose-Dependent Effect"}, {"measurement": "inhibition", "setting": "[20]", "result": "Active"}, {"measurement": "inhibition", "setting": "[21]", "result": "Active"}, {"measurement": "inhibition", "setting": "[22]", "result": "Active"}]}]}
